Data taken from paper PMC3415686 (Bioorganic & medicinal chemistry letters, 2012).
Blank lines part the entries; values can stand above or below the compound they belong to.

Key:
Bcr-Abl-T315I-Ba/F3 = Bcr-Abl-T315I-Ba/F3 (Homo sapiens, UniProt P00519+P11274, T315I); test: Cellular antiproliferative activity on mutant Bcr-Abl-T315I-Ba/F3; assay type: cell-based, murine
In short: (§1)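 Murine pre-B Ba/F3 cells transformed with the Bcr-Abl oncogene were used for cellular Bcr-Abl inhibition. Transformed cells grow without interleukin-3 (IL-3). Untransformed parental Ba/F3 cells proliferate only when IL-3 is present.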

wt Bcr-Abl-Ba/F3 = wt Bcr-Abl-Ba/F3 (Homo sapiens, UniProt P00519+P11274); test: Cellular antiproliferative activity on wt Bcr-Abl-Ba/F3; assay type: cell-based, murine; settings: for antiproliferative activity against wild-type Bcr-Abl (in words): Ba/F3 cells transformed with Bcr-Abl
In short: as §1

panel of 353 kinases = test: KINOMEscan kinase selectivity profiling; assay type: binding; settings: 10 μM
In short: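 KINOMEscan competition binding screen with the test compound at 10 μM against 353 kinases. Hits were kinases with an Ambit score below 10% of the DMSO control. S(10) is the number of kinases scoring below ten divided by the total number of kinases tested at that concentration.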

wt-Ba/F3 = test: Cytotoxicity on wt; assay type: cell-based, murine
In short: as §1

[1] = Pharmacokinetics following oral and intravenous delivery; assay type: in vivo, rats; settings: rat
In short: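 Rats were dosed with the test compound orally and intravenously; the oral dose was 2 mg/kg. Serum drug levels were followed to derive oral bioavailability (%F), half-life, Cmax and clearance.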

Structure (SMILES): Nc1nc2ccc(-c3cccc(C(=O)Nc4cccc(C(F)(F)F)c4)c3)nc2s1 [Compound 9a]
- antiproliferative activity against T315I-Bcr-Abl (in words) (Bcr-Abl-T315I-Ba/F3; Ba/F3 cells transformed with T315I-Bcr-Abl): did not display antiproliferative activity
- antiproliferative activity against wild-type Bcr-Abl (in words) (wt Bcr-Abl-Ba/F3): did not display antiproliferative activity

- S(10) score (kinases inhibited below a score of ten / total kinases tested) (panel of 353 kinases): 0.10
- improvement in cellular antiproliferative activity relative to 11 against T315I-Bcr-Abl (Bcr-Abl-T315I-Ba/F3; relative to 11): ~6 fold
- AUC (%extrapolated) ([1]; IV 1 mg/kg): 35.3%
- AUC (%extrapolated) ([1]; PO 2 mg/kg): 35%
- Tmax ([1]; serum, iv, 1 mg/kg): 4.8 min
- clearance ([1]; serum, iv, 1 mg/kg): 13 mL/min/kg
- Tmax ([1]; serum, po, 2 mg/kg): 162 min
- EC50 (wt Bcr-Abl-Ba/F3; read-out: Cellular antiproliferative activity (EC50, μM) Bcr-Abl (wt), wt Bcr-Abl-Ba/F3): 0.098 µM
Structure (SMILES): CCN1CCN(Cc2ccc(NC(=O)c3cccc(-c4ccc5nc(NC(=O)C6CC6)sc5n4)c3)cc2C(F)(F)F)CC1 [Compound 22]
- decrease in cytotoxicity against parental Ba/F3 cells relative to 11 (wt-Ba/F3; relative to 11): 3 fold

- loss of cellular activity relative to 22 (wt Bcr-Abl-Ba/F3; relative to 22, cell line not given): approximately 10 fold
Structure (SMILES): O=C(Nc1ccc(N2CCNCC2)c(C(F)(F)F)c1)c1cccc(-c2ccc3nc(NC(=O)C4CC4)sc3n2)c1 [Compound 24]

- S(10) score (kinases inhibited below a score of ten / total kinases tested) (panel of 353 kinases): 0.36
- AUC (%extrapolated) ([1]; IV 1 mg/kg): 8.7%
- AUC (%extrapolated) ([1]; PO 2 mg/kg): 21%
- Tmax ([1]; serum, iv, 1 mg/kg): 8.4 min
- Tmax ([1]; serum, po, 2 mg/kg): 66 min
Structure (SMILES): Cc1cn(-c2cc(NC(=O)c3cccc(-c4ccc5nc(NC(=O)C6CC6)sc5n4)c3)cc(C(F)(F)F)c2)cn1 [Compound 26]

- antiproliferative activity against wild-type Bcr-Abl (in words) (wt Bcr-Abl-Ba/F3): exceptionally potent
Structure (SMILES): CCN1CCN(Cc2ccc(NC(=O)c3ccc(C)c(-c4ccc5nc(NC(=O)C6CC6)sc5n4)c3)cc2C(F)(F)F)CC1 [Compound 27]

- improved activity on T315I Bcr-Abl (urea linkage) (Bcr-Abl-T315I-Ba/F3; urea linkage in place of amide): 5–10 fold
- improved activity on wild-type Bcr-Abl (urea linkage) (wt Bcr-Abl-Ba/F3; urea linkage in place of amide): 5–10 fold
Structure (SMILES): CCN1CCN(Cc2ccc(NC(=O)Nc3cccc(-c4ccc5nc(NC(=O)C6CC6)sc5n4)c3)cc2C(F)(F)F)CC1 [Compound 32]
- increased cytotoxicity towards parental Ba/F3 cells (urea linkage) (wt-Ba/F3; urea linkage in place of amide): approximately 5 fold

- reduction in cellular activity against T315I-Bcr-Abl compared to 22 (Bcr-Abl-T315I-Ba/F3; compared to 22): ~4 fold
Structure (SMILES): Cc1cn(-c2cc(NC(=O)Nc3cccc(-c4ccc5nc(NC(=O)C6CC6)sc5n4)c3)cc(C(F)(F)F)c2)cn1 [Compound 33]
